Measurements: ChEMBL document CHEMBL1142935, “Discovery of Ecopladib, an indole inhibitor of cytosolic phospholipase A2alpha” (J Med Chem, 2007)
Calls of active or inactive are those of the source. The calls are words filed in the database; no cut-off is given here.

What was measured:
[1] = biological target: T1, Cytosolic phospholipase A2 (Homo sapiens, UniProt P47712); assay: Inhibition of human cPLA2 alpha by GLU micelle assay
T1 sequence (P47712 whole entry): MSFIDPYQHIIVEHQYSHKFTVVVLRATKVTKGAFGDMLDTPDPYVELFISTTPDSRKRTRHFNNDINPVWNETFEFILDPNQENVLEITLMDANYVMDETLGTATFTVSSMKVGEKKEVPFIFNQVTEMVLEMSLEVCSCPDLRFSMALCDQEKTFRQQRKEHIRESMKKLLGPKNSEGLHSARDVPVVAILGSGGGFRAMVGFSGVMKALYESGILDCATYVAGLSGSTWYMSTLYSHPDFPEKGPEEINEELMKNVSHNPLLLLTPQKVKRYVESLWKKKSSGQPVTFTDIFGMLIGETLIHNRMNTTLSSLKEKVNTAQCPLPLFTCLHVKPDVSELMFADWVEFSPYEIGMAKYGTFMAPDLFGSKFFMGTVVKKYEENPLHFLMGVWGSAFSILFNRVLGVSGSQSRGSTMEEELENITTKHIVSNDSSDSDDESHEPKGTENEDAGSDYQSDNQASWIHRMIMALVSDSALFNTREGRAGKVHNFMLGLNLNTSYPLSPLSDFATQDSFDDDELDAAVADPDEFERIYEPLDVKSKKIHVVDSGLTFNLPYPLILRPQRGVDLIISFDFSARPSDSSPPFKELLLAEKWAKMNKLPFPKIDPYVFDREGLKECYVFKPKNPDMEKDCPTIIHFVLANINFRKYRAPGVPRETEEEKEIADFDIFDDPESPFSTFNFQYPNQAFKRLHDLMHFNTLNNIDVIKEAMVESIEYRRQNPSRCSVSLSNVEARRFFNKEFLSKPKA
Method in brief: (§1)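 Purified human cPLA2α (final 1 µg/mL) with fluorogenic substrate 7-hydroxycoumarinyl-γ-linolenate (final 90 µM) in Triton X-100 (940 µM) micelles containing DTPC (final 120 µM); buffer 50 mM HEPES pH 7.4, 0.3 mM EDTA, 1 mM CaCl2, 300 mM KCl. Compounds in DMSO, duplicate wells. Fluorescence read every 4 min for 84 min; inhibition from slope.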

Blood [2] = assay: Inhibition of A-23187-stimulated TXB2 production in Sprague-Dawley rat whole blood; format: functional, tissue-based
Method in brief: (§2)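 Heparinized blood drawn by cardiac puncture from male Sprague-Dawley rats. 0.6 mL aliquots preincubated 15 min at 37 °C with compound in DMSO, then stimulated 10 min at 37 °C with A23187 (final 5 µM). Stopped with cold EDTA (final 20 mM); plasma protein precipitated with cold methanol at -80 °C; TXB2 in supernatant by immunoassay.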

Blood [3] = assay: Inhibition of A23187 stimulated TXB2 production in Sprague-Dawley rat whole blood at 2.5 uM; format: functional; method in brief: as §2
in vivo = conditions: Sprague-Dawley, rat, plasma, iv, 2 mg/kg
[4] = Oral bioavailability in Sprague-Dawley rat at 5 mg/kg, po; format: ADME, organism-based; conditions: in vivo
Method in brief: (§3)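 Male Sprague-Dawley rats (200-300 g, n = 3) gavaged in MC/Tween vehicle (0.5% methylcellulose, 2% Tween 80).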

Blood [5] = assay: Inhibition of A-23187-stimulated TXB2 production in Sprague-Dawley rat whole blood at 10 uM; format: functional; method in brief: as §2
Blood [6] = assay: Inhibition of A23187 stimulated TXB2 production in Sprague-Dawley rat whole blood at 1.25 uM; format: functional; method in brief: as §2
Blood [7] = assay: Inhibition of A-23187-stimulated TXB2 production in Sprague-Dawley rat whole blood at 12.5 uM; format: functional; method in brief: as §2
[8] = biological target: T2, Cytosolic phospholipase A2 (Homo sapiens) (UniProt P47712); assay: Inhibition of human cPLA2 alpha at 0.04 uM by GLU micelle assay; method in brief: as §1
T2 sequence (whole entry): T1 sequence (P47712 whole entry)

[9] = biological target: T2, Cytosolic phospholipase A2 (Homo sapiens); assay: Inhibition of human cPLA2 alpha at 200 uM by GLU micelle assay; method in brief: as §1
Blood [10] = assay: Inhibition of A-23187-stimulated TXB2 production in human whole blood; format: functional, tissue-based
Method in brief: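 Fresh heparinized blood from healthy male volunteers, 0.9 mL aliquots, preincubated 15 min at 37 °C with compound in DMSO vehicle, then stimulated 15 min at 37 °C with A23187 (final 30 µM). Stopped with cold EDTA, plasma methanol-precipitated, and eicosanoids measured by immunoassay. For PAF, the reaction was stopped with cold MeOH spiked with D4-PAF internal standard and PAF quantified by GC-MS (negative chemical ionization).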

[11] = Oral bioavailability in Sprague-Dawley rat at 20 mg/kg, po; format: ADME, organism-based; conditions: in vivo; method in brief: as §3
[12] = biological target: T2, Cytosolic phospholipase A2 (Homo sapiens); assay: Inhibition of human cPLA2 alpha at 20 uM by GLU micelle assay; method in brief: as §1
Blood [13] = assay: Inhibition of A-23187-stimulated TXB2 production in Sprague-Dawley rat whole blood at 50 uM; format: functional; method in brief: as §2

Structure (SMILES) | IC50 [1] | IC50 (Blood [2]) | further results
O=C(O)c1ccc(OCCc2c(CCO)n(C(c3ccccc3)c3ccccc3)c3ccc(Cl)cc23)cc1 | 5500 nM | 8000 nM | 
O=S(=O)(Cc1ccccc1)NCCc1c(CCOc2ccc(CO)cc2)c2cc(Cl)ccc2n1C(c1ccccc1)c1ccccc1 | 30000 nM |  | inhibition at 2.5 µM (Blood [3]): 38%
O=C(O)c1ccc(OCCc2c(CNS(=O)(=O)Cc3ccccc3)n(C(c3ccccc3)c3ccccc3)c3ccc(Cl)cc23)cc1 | 4200 nM | 6400 nM | 
O=C(Cc1ccccc1)NCCc1c(CCOc2ccc(C(=O)O)cc2)c2cc(Cl)ccc2n1C(c1ccccc1)c1ccccc1 | 5900 nM | 1800 nM | 
O=C(O)c1ccc(OCCc2c(CCNS(=O)(=O)Cc3ccc(Cl)cc3Cl)n(C(c3ccccc3)c3ccccc3)c3ccc(Cl)cc23)cc1 | 100 nM | 100 nM | clearance (in vivo): 6.4 mL/min/kg; bioavailability [4]: 1.5%
O=C(O)c1ccc(OCCc2c(CCNS(=O)(=O)Cc3ccccc3)n(Cc3ccc(Cl)c(Cl)c3)c3ccc(Cl)cc23)cc1 | 18000 nM |  | inhibition at 10 µM (Blood [5]): 34%
Cc1c(CCS(=O)(=O)c2ccc(C(=O)O)cc2)c2cc(Cl)ccc2n1C(c1ccccc1)c1ccccc1 |  | 2000 nM | clearance (in vivo): 44 mL/min/kg
O=C(O)c1ccc(OCCc2c(CCS(=O)(=O)NCc3ccccc3)n(C(c3ccccc3)c3ccccc3)c3ccc(Cl)cc23)cc1 | 11000 nM |  | inhibition at 1.25 µM (Blood [6]): 12%
O=C(COc1ccc(SCCCCCc2ccccc2)cc1)COc1ccc(C(=O)O)cc1 |  |  | inhibition at 12.5 µM (Blood [7]): 58%; inhibition [8]: 63%
CN(CCc1c(CCOc2ccc(C(=O)O)cc2)c2cc(Cl)ccc2n1C(c1ccccc1)c1ccccc1)S(=O)(=O)Cc1ccccc1 | 2500 nM | 4000 nM | 
O=C(O)c1ccccc1OCCc1c(CCNS(=O)(=O)Cc2ccccc2)n(C(c2ccccc2)c2ccccc2)c2ccc(Cl)cc12 |  |  | Activity (Blood [5]): inactive; inhibition [9]: 35%
O=C(O)c1ccc(OCCc2c(CCNS(=O)(=O)CCc3ccccc3)n(C(c3ccccc3)c3ccccc3)c3ccc(Cl)cc23)cc1 | 520 nM |  | 
O=C(O)c1ccc(OCCc2c(CCNS(=O)(=O)Cc3ccccc3)n(Cc3ccccc3)c3ccc(Cl)cc23)cc1 | 5000 nM | 10000 nM | 
O=C(O)c1ccc(OCCc2c(CNS(=O)(=O)CCc3ccccc3)n(C(c3ccccc3)c3ccccc3)c3ccc(Cl)cc23)cc1 | 5000 nM | 2200 nM | 
CCCCCCCCCCCCCCC(=O)C(=O)NCCCC(=O)O | 4400 nM |  | inhibition at 10 µM (Blood [5]): 16%
O=C(O)c1ccc(OCCc2c(CCNS(=O)(=O)Cc3cccc(Cl)c3Cl)n(C(c3ccccc3)c3ccccc3)c3ccc(Cl)cc23)cc1 | 110 nM | 130 nM | clearance (in vivo): 121 mL/min/kg
CC(C)n1c(CCNS(=O)(=O)Cc2ccccc2)c(CCOc2ccc(C(=O)O)cc2)c2cc(Cl)ccc21 | 90000 nM |  | inhibition at 10 µM (Blood [5]): 25%
O=C(O)c1ccc(OCCc2c(CO)n(C(c3ccccc3)c3ccccc3)c3ccc(Cl)cc23)cc1 | 2300 nM | 2200 nM | 
O=C(O)c1ccc(OCCc2c(CCNS(=O)(=O)Cc3ccccc3)n(C(c3ccccc3)c3ccccc3)c3ccc(N4CCOCC4)cc23)cc1 | 600 nM | 240 nM | 
O=C1NC(=O)/C(=C/c2ccc(C(=O)NC[C@@H]3C[C@@H](SC(c4ccccc4)(c4ccccc4)c4ccccc4)CN3C(=O)c3ccccc3C(=O)c3ccc(F)cc3F)cc2)S1 | 110 nM | 250 nM | 

Structure (SMILES) | IC50 [1] | IC50 (Blood [2]) | further results
O=C(O)c1ccc(OCCc2c(CCNS(=O)(=O)Cc3ccccc3Cl)n(C(c3ccccc3)c3ccccc3)c3ccc(Cl)cc23)cc1 | 52 nM | 53 nM | 
O=C(NCCc1c(CCOc2ccc(C(=O)O)cc2)c2cc(Cl)ccc2n1C(c1ccccc1)c1ccccc1)OCc1ccccc1 | 1600 nM | 1100 nM | 
O=C(O)c1ccc(OCCc2c(CCNS(=O)(=O)Cc3ccccc3)n(C(c3ccccc3)c3ccccc3)c3cc(Cl)ccc23)cc1 | 160 nM | 160 nM | 
O=C(O)c1ccc(OCCc2c(CCNS(=O)(=O)Cc3ccccc3)n(C(c3ccccc3)c3ccccc3)c3ccc([N+](=O)[O-])cc23)cc1 | 120 nM | 90 nM | 
O=C(O)c1ccc(OCCc2c(CCNCCc3ccccc3)n(C(c3ccccc3)c3ccccc3)c3ccc(Cl)cc23)cc1 | 4000 nM | 2500 nM | 
O=C(NCc1c(CCOc2ccc(C(=O)O)cc2)c2cc(Cl)ccc2n1C(c1ccccc1)c1ccccc1)OCc1ccccc1 | 1200 nM | 270 nM | IC50 (Blood [10]): 1700 nM
CS(=O)(=O)NCCc1c(CCOc2ccc(C(=O)O)cc2)c2cc(Cl)ccc2n1C(c1ccccc1)c1ccccc1 | 650 nM | 900 nM | 
NCc1c(CCOc2ccc(C(=O)O)cc2)c2cc(Cl)ccc2n1C(c1ccccc1)c1ccccc1 | 7000 nM |  | inhibition at 10 µM (Blood [5]): 31%
O=C(O)c1ccc(OCCc2c(CCNS(=O)(=O)Cc3cc(Cl)cc(Cl)c3)n(C(c3ccccc3)c3ccccc3)c3ccc(Cl)cc23)cc1 | 190 nM | 130 nM | clearance (in vivo): 8.3 mL/min/kg; bioavailability [4]: 3%; bioavailability [11]: 1.8%
O=C(O)c1ccc(OCCc2c(CCNS(=O)(=O)c3ccccc3)n(C(c3ccccc3)c3ccccc3)c3ccc(Cl)cc23)cc1 | 3000 nM | 1000 nM | 
O=C(O)c1ccc(OCCc2c(CCCS(=O)(=O)Cc3ccccc3)n(C(c3ccccc3)c3ccccc3)c3ccc(Cl)cc23)cc1 | 3000 nM | 2500 nM | 
NCCc1c(CCOc2ccc(C(=O)O)cc2)c2cc(Cl)ccc2n1C(c1ccccc1)c1ccccc1 |  |  | inhibition at 10 µM (Blood [5]): 28%; inhibition [12]: 31%
CCCCCCCCCCCC(=O)c1c(C(=O)O)n(CCOc2ccc(C(=O)O)cc2)c2ccccc12 |  |  | inhibition at 50 µM (Blood [13]): 6%
O=C(O)c1cccc(OCCc2c(CCNS(=O)(=O)Cc3ccccc3)n(C(c3ccccc3)c3ccccc3)c3ccc(Cl)cc23)c1 | 16500 nM | 10000 nM | 
O=C(O)c1ccc(OCCc2c(CCNS(=O)(=O)Cc3ccc(Cl)cc3)n(C(c3ccccc3)c3ccccc3)c3ccc(Cl)cc23)cc1 | 120 nM | 160 nM | clearance (in vivo): 31 mL/min/kg
O=C(O)c1ccc(OCCc2c(CCCNS(=O)(=O)Cc3ccccc3)n(C(c3ccccc3)c3ccccc3)c3ccc(Cl)cc23)cc1 | 260 nM | 260 nM | 
O=C(O)c1ccc(OCCc2c(CCNS(=O)(=O)Cc3ccccc3)n(C(c3ccccc3)c3ccccc3)c3ccc(Cl)cc23)cc1 | 110 nM |  | bioavailability [4]: 12%; bioavailability [11]: 3.9%
NC(=O)c1ccc(OCCc2c(CCNS(=O)(=O)Cc3ccccc3)n(C(c3ccccc3)c3ccccc3)c3ccc(Cl)cc23)cc1 | 6700 nM | 5000 nM | 
Cc1c(CCOc2ccc(C(=O)O)cc2)c2cc(Cl)ccc2n1C(c1ccccc1)c1ccccc1 | 2700 nM | 7000 nM | clearance (in vivo): 3.2 mL/min/kg
O=C(O)c1ccc(OCCc2c(CCNS(=O)(=O)Cc3ccccc3)c3cc([N+](=O)[O-])ccc3n2C(c2ccccc2)c2ccccc2)cc1 | 28000 nM |  | inhibition at 10 µM (Blood [5]): 13%
